According to ChEMBL document CHEMBL1140983, “Pyrazoles and pyrazolines as neural and inducible nitric oxide synthase (nNOS and iNOS) potential inhibitors (III)” (Eur J Med Chem, 2008):

Legend:
[1] = target: Nitric oxide synthase, inducible (Rattus norvegicus) (UniProt Q06518); experiment: Inhibition of iNOS in LPS-induced rat lungs assessed as conversion of L-[3H]arginine to L-[3H]citrulline at 1 mM by liquid scintillation spectroscopy
In short: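 iNOS induced by LPS 20 mg/kg i.v. in rats; lungs taken 8 h later, homogenized in ice-cold Tris buffer (pH 7.6) with protease inhibitors, then incubated with 10 mM EDTA to remove nNOS activity. Activity read as [3H]-citrulline from L-[3H]-arginine by the striatal-assay procedure, compound at 1 mM final, 37 °C 30 min; mean ± SEM, three experiments in triplicate.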

[2] = target: Nitric oxide synthase 1 (Rattus norvegicus) (UniProt P29476); experiment: Inhibition of nNOS in Wistar rat striata assessed as conversion of L-[3H]arginine to L-[3H]citrulline at 1 mM by liquid scintillation spectroscopy
Chain of Nitric oxide synthase 1 (Rattus norvegicus) (P29476 whole entry): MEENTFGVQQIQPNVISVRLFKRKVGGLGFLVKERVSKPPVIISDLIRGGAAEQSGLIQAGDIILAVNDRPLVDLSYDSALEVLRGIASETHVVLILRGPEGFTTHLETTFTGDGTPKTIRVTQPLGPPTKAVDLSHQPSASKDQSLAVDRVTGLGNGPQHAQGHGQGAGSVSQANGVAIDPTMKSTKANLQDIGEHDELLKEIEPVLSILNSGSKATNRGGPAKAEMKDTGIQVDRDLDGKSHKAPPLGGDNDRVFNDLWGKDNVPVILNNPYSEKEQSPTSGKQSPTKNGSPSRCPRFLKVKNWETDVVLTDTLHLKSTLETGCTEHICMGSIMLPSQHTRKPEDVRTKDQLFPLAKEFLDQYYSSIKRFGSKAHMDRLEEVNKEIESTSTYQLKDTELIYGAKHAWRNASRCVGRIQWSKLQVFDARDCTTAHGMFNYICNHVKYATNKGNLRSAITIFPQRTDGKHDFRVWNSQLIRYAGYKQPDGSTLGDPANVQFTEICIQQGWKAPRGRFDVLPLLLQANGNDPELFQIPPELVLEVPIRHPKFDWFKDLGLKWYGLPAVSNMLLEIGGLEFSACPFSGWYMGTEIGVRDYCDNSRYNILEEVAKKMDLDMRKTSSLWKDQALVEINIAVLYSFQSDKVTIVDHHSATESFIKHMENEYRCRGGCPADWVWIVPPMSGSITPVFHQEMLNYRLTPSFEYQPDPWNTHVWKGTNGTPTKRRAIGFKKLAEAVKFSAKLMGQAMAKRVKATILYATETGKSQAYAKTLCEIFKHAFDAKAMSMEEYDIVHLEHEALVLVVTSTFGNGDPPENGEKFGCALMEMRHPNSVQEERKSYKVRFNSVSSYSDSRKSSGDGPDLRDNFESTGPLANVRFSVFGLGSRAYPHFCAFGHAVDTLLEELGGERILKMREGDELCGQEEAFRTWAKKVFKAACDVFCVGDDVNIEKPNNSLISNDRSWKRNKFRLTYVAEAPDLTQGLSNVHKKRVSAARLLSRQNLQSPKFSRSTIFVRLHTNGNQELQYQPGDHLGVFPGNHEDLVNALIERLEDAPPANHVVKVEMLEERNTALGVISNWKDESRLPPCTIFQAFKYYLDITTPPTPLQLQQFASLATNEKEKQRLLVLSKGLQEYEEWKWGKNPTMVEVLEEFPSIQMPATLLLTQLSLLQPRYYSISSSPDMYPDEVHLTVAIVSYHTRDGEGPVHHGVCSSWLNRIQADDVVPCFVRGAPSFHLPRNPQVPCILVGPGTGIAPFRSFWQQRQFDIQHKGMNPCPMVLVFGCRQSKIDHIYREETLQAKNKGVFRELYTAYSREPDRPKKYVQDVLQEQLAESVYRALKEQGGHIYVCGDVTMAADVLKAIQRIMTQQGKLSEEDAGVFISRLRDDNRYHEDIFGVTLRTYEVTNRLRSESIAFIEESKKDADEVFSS
In short: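 Male Wistar rats (200–250 g); fresh striata homogenized in Tris buffer (pH 7.6) with protease inhibitors, spun 1000 g 5 min, supernatant used. Incubation: 25 mM Tris, 1 mM DTT, 30 µM H4-biopterin, 10 µM FAD, 0.1 mM CaCl2, 10 µM L-arginine plus 50 nM L-[3H]-arginine; started with NADPH (0.75 mM final) and compound in DMSO (1 mM final), 37 °C 30 min. Dowex-50W separation; NADPH-omitted blank subtracted; mean ± SEM, three experiments in triplicate.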

Chain of Nitric oxide synthase, inducible (Rattus norvegicus) (Q06518 whole entry): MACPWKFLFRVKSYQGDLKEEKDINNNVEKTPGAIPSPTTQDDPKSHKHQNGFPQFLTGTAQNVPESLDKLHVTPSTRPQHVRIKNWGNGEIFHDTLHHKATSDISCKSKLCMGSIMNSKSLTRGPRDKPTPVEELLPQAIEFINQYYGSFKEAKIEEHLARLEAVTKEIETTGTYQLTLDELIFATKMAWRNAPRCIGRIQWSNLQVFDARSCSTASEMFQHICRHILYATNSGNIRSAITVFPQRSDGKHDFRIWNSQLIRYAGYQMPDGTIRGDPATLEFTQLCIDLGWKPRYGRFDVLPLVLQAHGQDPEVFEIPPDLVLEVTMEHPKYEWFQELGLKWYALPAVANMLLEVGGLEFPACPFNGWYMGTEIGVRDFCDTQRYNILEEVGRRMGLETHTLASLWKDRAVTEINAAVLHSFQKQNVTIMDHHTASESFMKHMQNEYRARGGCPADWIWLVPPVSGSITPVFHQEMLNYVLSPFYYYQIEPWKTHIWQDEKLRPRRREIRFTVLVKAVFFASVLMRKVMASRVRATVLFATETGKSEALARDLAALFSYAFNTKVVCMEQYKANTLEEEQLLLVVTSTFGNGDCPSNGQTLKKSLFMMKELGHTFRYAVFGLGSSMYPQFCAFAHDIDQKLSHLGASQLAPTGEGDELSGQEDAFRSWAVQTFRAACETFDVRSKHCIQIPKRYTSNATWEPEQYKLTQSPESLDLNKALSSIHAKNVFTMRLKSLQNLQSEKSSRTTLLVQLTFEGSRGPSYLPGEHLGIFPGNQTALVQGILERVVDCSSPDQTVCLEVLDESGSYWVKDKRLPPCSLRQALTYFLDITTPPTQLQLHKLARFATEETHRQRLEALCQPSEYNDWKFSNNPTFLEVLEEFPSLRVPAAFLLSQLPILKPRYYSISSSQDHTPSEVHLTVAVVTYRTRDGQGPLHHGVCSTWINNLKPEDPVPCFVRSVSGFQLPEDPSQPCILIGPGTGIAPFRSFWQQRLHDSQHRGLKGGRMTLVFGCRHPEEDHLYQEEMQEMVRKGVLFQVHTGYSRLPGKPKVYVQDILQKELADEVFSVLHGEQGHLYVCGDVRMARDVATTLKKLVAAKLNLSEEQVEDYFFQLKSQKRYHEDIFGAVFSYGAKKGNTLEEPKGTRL

| Compound | inhibition [1] | inhibition [2] |
| --- | --- | --- |
| CCOC(=O)C1CC(C(=O)c2cc(Cl)ccc2N)=NN1CC (stereo not drawn) | 14.7% | 41.5% |
| CCCCn1nc(C(=O)c2ccccc2N)cc1C(=O)OCC | 5.4% | 21.9% |
| CCOC(=O)c1cc(C(=O)c2ccccc2N)nn1CC | 12.5% | 39.5% |
| CCCCN1N=C(C(=O)c2cc(OC)ccc2N)CC1C(=O)OCC (stereo not drawn) | 18.6% | -10% |
| CCOC(=O)C1CC(C(=O)c2cc(Cl)ccc2N)=NN1 (stereo not drawn) | 19.1% | 32.1% |
| CCOC(=O)c1cc(C(=O)c2cc(Cl)ccc2N)nn1CC | 27.5% | 35.5% |
| CCCCN1N=C(C(=O)c2ccccc2N)CC1C(=O)OCC (stereo not drawn) | 12.2% | 29.6% |
| CCOC(=O)c1cc(C(=O)c2cc(OC)ccc2N)nn1Cc1ccccc1 | 30.5% | 19.4% |
| CCOC(=O)C1CC(C(=O)c2ccccc2N)=NN1CC (stereo not drawn) | -1.5% | 22.1% |
| CCOC(=O)C1CC(C(=O)c2cc(Cl)ccc2N)=NN1C (stereo not drawn) | 22.9% | 1.3% |
| CCCCn1nc(C(=O)c2cc(Cl)ccc2N)cc1C(=O)OCC | 18.7% | 7.8% |

Results, then the compound that gave them:

| inhibition [1] | inhibition [2] | Compound |
| --- | --- | --- |
| 50.4% | 2.7% | CCOC(=O)c1cc(C(=O)c2cc(Cl)ccc2N)nn1Cc1ccccc1 |
| 20.5% | 26.2% | CCCCn1nc(C(=O)c2cc(OC)ccc2N)cc1C(=O)OCC |
| 12.7% | -9.8% | CCOC(=O)C1CC(C(=O)c2ccccc2N)=NN1C (stereo not drawn) |
| 7.3% | 14.5% | CCOC(=O)c1cc(C(=O)c2cc(Cl)ccc2N)nn1C |
| 24.6% | 20.3% | CCOC(=O)c1cc(C(=O)c2cc(OC)ccc2N)nn1CC |
| 17.3% | 18.3% | CCOC(=O)C1CC(C(=O)c2cc(Cl)ccc2N)=NN1Cc1ccccc1 (stereo not drawn) |
| 12.8% | 40.2% | CCOC(=O)c1cc(C(=O)c2cc(Cl)ccc2N)n[nH]1 |
| 10.5% | 38.5% | CCCCN1N=C(C(=O)c2cc(Cl)ccc2N)CC1C(=O)OCC (stereo not drawn) |
| 10.5% | 9.3% | CCOC(=O)C1CC(C(=O)c2cc(OC)ccc2N)=NN1Cc1ccccc1 (stereo not drawn) |
| 9.4% | 28.4% | CCOC(=O)C1CC(C(=O)c2ccccc2N)=NN1Cc1ccccc1 (stereo not drawn) |
| 13.5% | 21.9% | CCOC(=O)c1cc(C(=O)c2ccccc2N)nn1Cc1ccccc1 |
| 0.6% | -7.8% | CCOC(=O)C1CC(C(=O)c2cc(OC)ccc2N)=NN1C (stereo not drawn) |
| 17.1% | 1.7% | CCOC(=O)C1CC(C(=O)c2cc(OC)ccc2N)=NN1CC (stereo not drawn) |
